A short description of test [1]: Cytotoxicity against human Glioblastoma multiformi DBTRG. It counts as functional. The method, boiled down: (§1)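 XTT-tetrazolium growth assay, cells exposed 72 h to six to seven concentrations per compound. Phenazine methosulfate-XTT added for 6 h at 37 °C, then absorbance read at 450 and 630 nm. IC50 derived from median-effect plot of dose-effect data.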
In another test the test system is HONE1 cell line. The experiment in a line: Cytotoxicity against human nasopharyngeal carcinoma HONE-1. It counts as functional, cell-based. The gist of the method:
as §1

Another test deals with HepG2. The experiment in a line: Cytotoxicity against human hepatoma Hepa-G2. The test is classed as functional, cell-based. The method, boiled down: as §1
Another test concerns HT-29. As to the kind of experiment: Cytotoxicity against human colon HT-29 cell line. It counts as functional, cell-based. The method, boiled down: as §1
The test system of test [2] is Nucleic Acid. As to the kind of experiment: Percentage of protein-linked DNA breaks. It counts as functional. More on the design: concentration or dose not given beside the values. The gist of the method: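 Log-phase cells labeled 24 h with [14C]-thymidine, trypsinized, resuspended at 5 × 10⁵ cells/mL and shaken 1 h at 37 °C in suspension. Drug at 10 μM added for 0.5 h. Protein-linked DNA breaks quantified by potassium-SDS coprecipitation and reported as percentage.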

The next test has as its system TSGH. As to the kind of experiment: In vitro cytotoxicity against human TSGH. It counts as functional, cell-based. The gist of the method: as §1
Test [3] is described as follows: Cytotoxicity against human nasopharyngeal carcinoma BM-1. It counts as functional. The gist of the method: as §1
The test system of test [4] is CCRF-CEM. The experiment in a line: (§2) Cytotoxicity against human T-cell acute lymphocytic leukemia CCRF-CEM. It counts as functional, cell-based. The method, boiled down:
as §1

The next test concerns MX1. The experiment in a line: Cytotoxicity against human Breast carcinoma MX-1. It counts as functional, cell-based. The gist of the method: as §1
The subject of test [5] is Nucleic Acid. As to the kind of experiment: Percentage of protein-linked DNA breaks; Not determined. The test is classed as functional.
Test [6] has as its system CCRF-CEM. The test is described as §2. It counts as cell-based. The method, boiled down: as §1

A value given as a limit tells only on which side of the number the result lay.

A word on the IC50: it is the point on the concentration scale where inhibition reaches its midpoint. As for `CN(C)CCNC(=O)c1cc(NC(=O)c2cc(NC(=O)CCC(=O)Nc3cc(CO)cc(Nc4c5ccccc5nc5ccccc45)c3)cn2C)cn1C`, the IC50 in [1] is 20000 nM; with HONE1 cell line, 2400 nM; in the test with HepG2, 7000 nM; in the test with HT-29 it was 4400 nM; in the test on TSGH, 4800 nM; in test [3], 8600 nM. In the test on Nucleic Acid [2], this molecule registered an Activity of 3.3%.

For `CCOC(=O)Nc1cc(COC(=O)CCC(=O)Nc2cc(C(=O)NCCN(C)C)n(C)c2)cc(Nc2c3ccccc3nc3ccccc23)c1`, the IC50 in [1] was 800 nM; in the test on HONE1 cell line, 60 nM; with HepG2, 90 nM; in the test on HT-29 it was 230 nM; in the test with CCRF-CEM [4], 6850 nM; in the test on MX1, 39 nM. For the same molecule, the IC50 (in the test with TSGH; in test [3]) was 80 nM in each case. The molecule also showed an Activity in the test with Nucleic Acid [2] of 16.5%.

For `CN(C)CCNC(=O)c1cc(NC(=O)CCC(=O)Nc2cc(CO)cc(Nc3c4ccccc4nc4ccccc34)c2)cn1C`, the IC50 turned out to be 8100 nM in test [1]; 850 nM in the test on HONE1 cell line; 4200 nM with HepG2; 1700 nM in the test with HT-29; 4600 nM with TSGH; 7000 nM in test [3]. In the test on Nucleic Acid [2], this molecule gave an Activity of 3.3%.

On to `CCOC(=O)Nc1cc(COC(=O)CCCC(=O)Nc2cc(C(=O)Nc3cc(C(=O)NCCN(C)C)n(C)c3)n(C)c2)cc(Nc2c3ccccc3nc3ccccc23)c1`, for which the IC50 was 7500 nM in test [1]; 130 nM in the test with HONE1 cell line; 630 nM in the test on HepG2; 640 nM with HT-29; 2040 nM in the test with CCRF-CEM [4]; 156 nM in the test with MX1. Further, the IC50 in the test with TSGH was found to be 1200 nM; in [3], 490 nM. The same molecule showed an Activity with Nucleic Acid [2] of 4.2%.

For the molecule `Nc1cc(CO)cc(Nc2c3ccccc3nc3ccccc23)c1`, the IC50 in test [1] was found to be 3500 nM; in the test on HONE1 cell line, 310 nM; in the test with HepG2, 1400 nM; in the test on HT-29, 880 nM; with CCRF-CEM [4], 360 nM; in the test with TSGH, 450 nM. Moreover, in [3], 860 nM corresponded to half-maximal inhibition (IC50). In the test with Nucleic Acid [5], this molecule registered an Activity of 10.5%.

Turning to `CN(C)CCNC(=O)c1cc(NC(=O)c2cc(NC(=O)CCCC(=O)Nc3cc(CO)cc(Nc4c5ccccc5nc5ccccc45)c3)cn2C)cn1C`, the IC50 in test [1] is over 100000 nM; in the test with HONE1 cell line it was 63900 nM; with HepG2, 68000 nM; in the test on HT-29, over 100000 nM; in the test with TSGH, 36400 nM; in test [3], 77800 nM. For the same molecule, the Activity in the test with Nucleic Acid [2] came to 0%.

For the molecule `CCOC(=O)Nc1cc(COC(=O)CCCC(=O)Nc2cc(C(=O)NCCN(C)C)n(C)c2)cc(Nc2c3ccccc3nc3ccccc23)c1`, the IC50 in [1] was 400 nM; with HONE1 cell line it was 800 nM; with HepG2, 80 nM; with HT-29, 750 nM; with CCRF-CEM [4], 17600 nM; with MX1, 85 nM. In addition, the half-maximal inhibitory concentration (IC50) is 1200 nM in the test with TSGH and 80 nM in test [3]. For the same molecule, the Activity with Nucleic Acid [2] stood at 4.6%.

Regarding `CN1CCN(c2ccc3nc(-c4ccc5nc(-c6ccc(OCCCC(=O)Nc7cc(CO)cc(Nc8c9ccccc9nc9ccccc89)c7)cc6)[nH]c5c4)[nH]c3c2)CC1`, the IC50 (in [1]; in the test with CCRF-CEM [6]; with HONE1 cell line; in the test with HepG2; in the test with HT-29; in the test on MX1) was over 100000 nM throughout. Moreover, the IC50 (with TSGH; in test [3]) was over 100000 nM in each case.

For `CCOC(=O)Nc1cc(CO)cc(Nc2c3ccccc3nc3ccccc23)c1`, the IC50 in test [1] is 5000 nM; in the test on HONE1 cell line it was 70 nM; in the test on HepG2, 460 nM; in the test on HT-29, 480 nM; in the test with CCRF-CEM [4] it was 57 nM; with TSGH, 340 nM. Also, in test [3], the midpoint of inhibition, the IC50, lay at 380 nM. In the test with Nucleic Acid [2], this molecule had an Activity of 15%.

Take `CN(C)CCNC(=O)c1cc(NC(=O)CCCC(=O)Nc2cc(CO)cc(Nc3c4ccccc4nc4ccccc34)c2)cn1C`: the IC50 in test [1] is 73600 nM; in the test on HONE1 cell line, 39000 nM; in the test on HepG2, 100000 nM; in the test on HT-29 it was over 100000 nM; in the test on TSGH it was 46800 nM; in [3], 73300 nM. This molecule also registered an Activity with Nucleic Acid [2] of 0%.

For the origin of these results see ChEMBL document CHEMBL1135825, “Antitumor AHMA linked to DNA minor groove binding agents: synthesis and biological evaluation” (J Med Chem, 2002).
